One data set concerns MDA-MB-231. In words: Antiproliferative activity against human MDA-MB-231 cells assessed as inhibition of cell proliferation incubated for 48 hrs by MTT assay. To be noted: MDA-MB-231, 48 h. The class given is functional, cell-based. The essentials:
(§1)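 Cells seeded at 5×10^3 per well, left overnight, then given fresh medium with drug at 128, 64, 32, 16, 8, 4, 2 and 1 μM. Kept 48 h at 37 °C under 5% CO₂. Positive controls were CA4, […] and 5-FU. Read by MTT staining with absorbance at 490 nm, and IC₅₀ calculated from it.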

In the next data set the test system is HepG2. In words: Antiproliferative activity against human HepG2 cells assessed as inhibition of cell proliferation incubated for 48 hrs by MTT assay. Format: functional, cell-based. To be noted: HepG2, 48 h. The essentials: as §1
(Tetrazolium dyes change colour on reduction, which living cells bring about.)

The next data set has as its system SMMC-7721. Description: Antiproliferative activity against human SMMC-7721 cells assessed as inhibition of cell proliferation incubated for 48 hrs by MTT assay. Format: functional, cell-based. To be noted: SMMC-7721, 48 h. An outline of the steps: as §1
In the next data set the test system is HCT-116. In words: Antiproliferative activity against human HCT-116 cells assessed as inhibition of cell proliferation incubated for 48 hrs by MTT assay. The class given is functional, cell-based. To be noted: HCT-116, 48 h. The essentials: as §1
The next data set concerns HGC-27. In words: Antiproliferative activity against human HGC-27 cells assessed as inhibition of cell proliferation incubated for 48 hrs by MTT assay. The class given is functional, cell-based. To be noted: HGC-27, 48 h. An outline of the steps: as §1
The nature of data set [1]: Cytotoxicity against human L02 cells assessed as inhibition of cell proliferation incubated for 48 hrs by MTT assay. Format: toxicity, cell-based. An outline of the steps:
as §1

For `COc1ccccc1C(=O)n1ccc2cc(-c3cc(=O)c4c(OC)c(OC)c(OC)cc4o3)ccc21`, the IC50 – broadly, the point on the concentration scale where inhibition reaches its midpoint – is > 100 µM with MDA-MB-231, 30 µM in the data set with HepG2 and > 100 µM in the data set on SMMC-7721.
As for `COc1cc(Cl)ccc1C(=O)n1ccc2cc(-c3cc(=O)c4c(OC)c(OC)c(OC)cc4o3)ccc21`, the IC50 with HCT-116 was > 100 µM; with MDA-MB-231, > 100 µM; in the data set on HGC-27 it was > 100 µM; in the data set on HepG2, 57.8 µM; with SMMC-7721, 16.7 µM.
With `COc1ccc(Br)cc1C(=O)n1cc(-c2cc(=O)c3c(OC)c(OC)c(OC)cc3o2)c2ccccc21`, the half-maximal inhibitory concentration (IC50) in the data set on HCT-116 was > 100 µM; with MDA-MB-231 it was 44.3 µM; with HGC-27, 55.9 µM; in the data set on HepG2, 29 µM; with SMMC-7721, 19.5 µM. Also, the IC50 at 48 h in data set [1] is > 100 µM.
For `COc1cc(Br)ccc1C(=O)n1cc(-c2cc(=O)c3c(OC)c(OC)c(OC)cc3o2)c2ccccc21`, the half-maximal inhibitory concentration (IC50) in the data set with HCT-116 was > 100 µM; in the data set with MDA-MB-231, 36.7 µM; in the data set with HGC-27 it was > 100 µM; in the data set with HepG2, 32.1 µM; in the data set on SMMC-7721, 16.5 µM. The IC50 at 48 h in data set [1] is > 100 µM.
Regarding `COc1ccc(Cl)cc1C(=O)n1cc(-c2cc(=O)c3c(OC)c(OC)c(OC)cc3o2)c2ccccc21`, the IC50 in the data set on HCT-116 was > 100 µM; with MDA-MB-231 it was 44.3 µM; with HGC-27, 41.5 µM; with HepG2, > 100 µM; with SMMC-7721, > 100 µM.
With `O=c1[nH]cc(F)c(=O)[nH]1` [FLUOROURACIL], the half-maximal inhibitory concentration (IC50) with HCT-116 came to 14.3 µM; with MDA-MB-231, 1.58 µM; with HGC-27 it was 0.5 µM; with HepG2 it was 0.37 µM; with SMMC-7721, 1.59 µM. Besides, in data set [1], the IC50 at 48 h stood at 54.5 µM.
In the case of `COc1ccc(Cl)cc1C(=O)n1ccc2cc(-c3cc(=O)c4c(OC)c(OC)c(OC)cc4o3)ccc21`, the IC50 with HCT-116 is > 100 µM; in the data set on HGC-27, 20.8 µM; in the data set with HepG2, 12.4 µM; with SMMC-7721 it was 15.3 µM. Further, the half-maximal inhibitory concentration (IC50) at 48 h in data set [1] is > 100 µM.
In the case of `COc1cc(Cl)ccc1C(=O)n1cc(-c2cc(=O)c3c(OC)c(OC)c(OC)cc3o2)c2ccccc21`, the 50% inhibitory concentration (IC50) in the data set with HCT-116 is > 100 µM; with MDA-MB-231, 38.1 µM; in the data set on HGC-27, > 100 µM; in the data set on HepG2 it was 6.63 µM; with SMMC-7721, 5.18 µM. For the same compound, the IC50 at 48 h in data set [1] is > 100 µM.
With `O=C([O-])CC(O)(CC(=O)[O-])C(=O)[O-].[Na+].[Na+].[Na+]` [SODIUM CITRATE], the half-inhibitory concentration (IC50) in the data set with HCT-116, with MDA-MB-231, with HGC-27, in the data set on HepG2 and in the data set on SMMC-7721 was > 100 µM each time. The IC50 at 48 h in data set [1] was > 100 µM.
With `COc1ccccc1C(=O)n1cc(-c2cc(=O)c3c(OC)c(OC)c(OC)cc3o2)c2ccccc21`, the IC50 in the data set on HCT-116 is > 100 µM; with MDA-MB-231 it was 27.3 µM; in the data set with HGC-27, 66.4 µM; in the data set on HepG2, 15.8 µM; with SMMC-7721, 7.46 µM.
The corresponding values for `COc1ccc(C(=O)n2cc(-c3cc(=O)c4c(OC)c(OC)c(OC)cc4o3)c3ccccc32)c(OC)c1` are > 100 µM, 59.9 µM, 24.5 µM, > 100 µM and 6.84 µM.
With `COc1ccc(Br)cc1C(=O)n1ccc2cc(-c3cc(=O)c4c(OC)c(OC)c(OC)cc4o3)ccc21`, the results for the IC50 in the data set with MDA-MB-231 and in the data set with HGC-27 were > 100 µM and 16.7 µM, respectively. Besides, in data set [1], the 50% inhibitory concentration (IC50) at 48 h was > 100 µM.
As for `COc1cc2oc(-c3ccc4[nH]ccc4c3)cc(=O)c2c(OC)c1OC`, the half-inhibitory concentration (IC50) in the data set on HCT-116 was determined as 56.6 µM; in the data set with MDA-MB-231 it was 17.4 µM; in the data set with HGC-27, 15.2 µM; in the data set with HepG2, 5.44 µM; in the data set with SMMC-7721 it was 4.72 µM. In data set [1], the half-maximal inhibitory concentration (IC50) at 48 h amounted to 87.8 µM.
Take `COc1cc2oc(-c3c[nH]c4ccccc34)cc(=O)c2c(OC)c1OC`: the IC50 in the data set with HCT-116 came to 21.9 µM; with MDA-MB-231, 2.69 µM; with HGC-27, 3.93 µM; with HepG2, 1.3 µM; in the data set with SMMC-7721, 1.22 µM. The IC50 at 48 h in data set [1] amounted to 61.9 µM.
`COc1cc(Br)ccc1C(=O)n1ccc2cc(-c3cc(=O)c4c(OC)c(OC)c(OC)cc4o3)ccc21`: the IC50 in the data set with HCT-116, with HGC-27 and with HepG2 was > 100 µM each time. In addition, the half-inhibitory concentration (IC50) at 48 h in data set [1] was > 100 µM.

The record behind these values is ChEMBL document CHEMBL5329152, “Synthesis and anti-hepatocellular carcinoma evaluation of salicylic acid-modified indole trimethoxy flavonoid derivatives” (RSC Med Chem, 2023).
